Bioassay records (PubChem BioAssay)
NR2E3 ag-1 = agonists of human NR2E3 nuclear receptor; CHO-S Gal4-NCOR/VP16-NR2E3 two-hybrid, luciferase; inhibition of corepressor binding, % at 3.98 µM; 360,000 tested, 0.35% active;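 active = inhibition above the mean of all tested compounds plus 3 SD, cut at about 70% in these data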;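 also: 0% = DMSO with NR2E3 transfected cells and 100% = cells lacking NR2E3 construct; higher means lower luciferase signal from less NR2E3 corepressor binding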
Target sequence (Q9Y5X4 whole entry, looked up, the tested form may be a part): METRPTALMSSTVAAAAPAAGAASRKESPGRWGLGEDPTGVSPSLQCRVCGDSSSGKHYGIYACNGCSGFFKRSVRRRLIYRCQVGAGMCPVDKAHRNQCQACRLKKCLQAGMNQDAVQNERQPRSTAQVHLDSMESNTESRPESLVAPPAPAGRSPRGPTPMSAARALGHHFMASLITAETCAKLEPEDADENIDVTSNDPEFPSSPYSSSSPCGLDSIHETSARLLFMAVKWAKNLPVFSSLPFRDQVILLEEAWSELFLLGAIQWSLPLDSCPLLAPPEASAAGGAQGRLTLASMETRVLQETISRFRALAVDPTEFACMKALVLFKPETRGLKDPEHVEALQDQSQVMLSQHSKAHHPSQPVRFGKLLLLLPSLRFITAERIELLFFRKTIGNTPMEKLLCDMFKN
HIV Env fusion = HIV envelope-mediated fusion inhibition. AID 651610. 360,000 tested, 1.1% active. inhibition, % at 12.3 µM. HeLa-JRFL Env/CEM21 cell fusion, luciferase;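 active = mean replicate inhibition score of at least 50 and every replicate individually at or above 50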;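 also: 0% = plate neutral controls and 100% = maraviroc near 300 nM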
GalR3 antag = antagonists of human GalR3; 360,000 tested, 0.44% active; inhibition, % at 3 µM; HEK293 GalR3-CNG cAMP membrane potential fluorescence; galR3 body fused to GalR1 C-terminus; AID 651719; O60755;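 active = inhibition above the screen-wide average plus 3 SD, cut at about 13% in these data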;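 also: forskolin and galanin both at EC90 stimulate the cells; cAMP rise reported by CNG channel membrane potential dye signal; 0% = forskolin plus galanin with DMSO and 100% = forskolin alone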
Target sequence (O60755 1-299 limits assumed): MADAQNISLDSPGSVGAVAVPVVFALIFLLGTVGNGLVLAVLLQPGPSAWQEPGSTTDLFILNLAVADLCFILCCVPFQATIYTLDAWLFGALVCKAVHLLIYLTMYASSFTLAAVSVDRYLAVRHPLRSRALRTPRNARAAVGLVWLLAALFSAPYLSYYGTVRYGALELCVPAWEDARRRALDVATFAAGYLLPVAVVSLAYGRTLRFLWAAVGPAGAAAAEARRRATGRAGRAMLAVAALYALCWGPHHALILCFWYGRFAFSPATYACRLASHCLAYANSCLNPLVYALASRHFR
FXN GAA850 act = increases GAA850 frataxin promoter reporter activity; 360,000 tested, 0.56% active; AID 540364; HEK293 lucGAA850 FXN promoter luciferase reporter, 24 h; percent of 10 µM SAHA response; activation, % at 6 µM;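 active = activation above the average of all compounds screened plus 3 SD, cutoff fixed separately per campaign, cut at about 7.5% in these data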;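 also: 0% = DMSO wells and 100% = 10 µM SAHA wells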
NR2E3 ag-2 = activates human photoreceptor nuclear receptor NR2E3; inhibition of corepressor binding, % at 4.78 µM; GST-NR2E3/biotin-RetCOR TR-FRET, 1536-well; 320,000 tested, 0.12% active;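 active = percent inhibition above the cutoff of mean plus 3 SD of all tested compounds, set per screening campaign, cut at about 20% in these data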;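 also: 0% = DMSO wells and 100% = biotin wells as full block of FRET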
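Test system: GST-NR2E3 and biotin-RetCOR proteins | Quantity: 1.35 nM GST-tagged NR2E3 final | Medium: Tris pH 7.5 | Also added: 7 nM biotin-RetCOR | Dosing: Compound at 4.8 µM, single dose | Timing: 5 h at 4 °C | Detection: Time-resolved FRET | Read-out basis: Percent inhibition | Benchmarks: Biotin wells as high control, 0.6% DMSO wells as low control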
V-ATPase pHluor = regulators of yeast V-ATPase proton transport; S. cerevisiae, pHLuorin cytosolic pH fluorescence; 350,000 tested, 0.37% active; response, % at 10 µM; in the data active = response mostly above about 7.3%, no sharp cut-off; inactive = mostly below about 5.4%; also: actives read high
Active calls of the source: *; nt = no result given; ! = not confirmed by another sample; [ ] = remark or other dose. Shown are actives, neighbours in structure and some others; about 2.2% of the full set was active somewhere.

SMILES	NR2E3 ag-1	HIV Env fusion	GalR3 antag	FXN GAA850 act	NR2E3 ag-2	V-ATPase pHluor
CN1C(=O)c2cc(NC(=O)C3CCOCC3)ccc2OC[C@@H]2O[C@H](CC(=O)NC3CCCC3)CC[C@H]21	nt	-1.3[16.7 µM]	nt	nt	nt	nt
OCCCN=C1CCCc2c1[nH]c1ccc(Cl)cc21	-3.0	57.3*	-1.6	2.6	1.2	-2.4
O=C(C[C@H]1CC[C@@H]2[C@H](COC[C@H](O)CN2C(=O)C2CCOCC2)O1)NCc1ccncc1	nt	-7.9[16.7 µM]	nt	nt	nt	nt
Cc1cc(N2CCN(c3ccccc3)CC2)n2ncnc2n1	-17.5	-17.3	-5.3	1.5	0.1	-3.0
CO[C@H]1CN(C)C(=O)c2cc(NC(=O)C3CC3)ccc2OC[C@H](C)N(CCc2ccccc2)C[C@H]1C	nt	-2.8[16.7 µM]	nt	nt	nt	nt
N#CC1=C(N)N2C(=C(C#N)C1c1cccc(Br)c1)Nc1ccccc12 (stereo not drawn)	-7.9	64.8*	-5.6	-1.6	2.0	1.4
CCNC(=O)C[C@@H]1CC[C@@H]2[C@@H](COc3ccc(NC(=O)Nc4cccc(OC)c4)cc3C(=O)N2C)O1	nt	5.6[16.7 µM]	nt	nt	nt	nt
Cc1noc(C)c1S(=O)(=O)Nc1ccc2c(c1)C(=O)N([C@@H](C)CO)C[C@@H](C)[C@@H](CN(C)C(=O)Nc1ccc(F)cc1)OCCCC[C@@H](C)O2	nt	-25.4[16.7 µM]	nt	nt	nt	nt
COc1ccc(S(=O)(=O)Nc2ccc3c(c2)C(=O)N([C@@H](C)CO)C[C@@H](C)[C@H](CN(C)Cc2ccc4c(c2)OCO4)OCCCC[C@H](C)O3)cc1	nt	-97.3[16.7 µM]	nt	nt	nt	nt
Cc1noc(C)c1S(=O)(=O)N(C)C[C@H]1OCCCC[C@@H](C)Oc2ccc(NC(=O)Nc3ccc4c(c3)OCO4)cc2C(=O)N([C@@H](C)CO)C[C@H]1C	nt	-4.5[16.7 µM]	nt	nt	nt	nt
S=C1Cc2ccccc2N1	22.2	73.0*	-0.1	-7.0	nt	-1.7
Cc1ccc(NC(=O)c2ccc(OC(F)(F)F)cc2)cc1S(=O)(=O)N(C)C	3.0	62.0*	-0.2	-0.9	3.2	3.8
C#CC(=O)N(c1ccc(OC)cc1OC)C(C(=O)NC1CCCC1)c1cccs1 (stereo not drawn)	-4.0	109.0*	-5.9	-15.2	0.7	-0.7
Clc1ccc(OCc2nnc(SCc3nc4ccccc4[nH]3)n2Cc2ccco2)cc1	-7.0	56.2*	-6.0	1.0	-2.4	-5.9
CC1(Cc2ccc(Cl)cc2)C(=O)Nc2ccc(-c3cccnc3)cc21 (stereo not drawn)	-9.7	68.9*	-6.7	-5.7	nt	nt
Cc1ccccc1NC(=O)Nc1nc(C(N)Cc2ccccc2)cs1 (stereo not drawn)	18.5	8.2	-10.0	-2.8	nt	nt
C[C@@H]1CCCCO[C@@H](CN(C)S(=O)(=O)c2cccs2)[C@H](C)CN([C@H](C)CO)C(=O)c2cc(NS(=O)(=O)c3cccs3)ccc2O1	nt	6.3[16.7 µM]	nt	nt	nt	nt
C[C@H]1CCCCO[C@@H](CN(C)C(=O)Cc2ccccc2)[C@@H](C)CN([C@@H](C)CO)C(=O)c2cc(NS(=O)(=O)c3cn(C)cn3)ccc2O1	nt	-6.7[16.7 µM]	nt	nt	nt	nt
C[C@@H]1CN([C@H](C)CO)C(=O)c2cc(NC(=O)Nc3ccccc3)ccc2O[C@@H](C)CCCCO[C@@H]1CN(C)Cc1ccc(C(F)(F)F)cc1	nt	58.4*[16.7 µM]	nt	nt	nt	nt
COc1ccc(C2=Nc3ccccc3N(C(=O)Cc3cc(OC)cc(OC)c3)C2C(=O)NC(C)(C)C)cc1 (stereo not drawn)	nt	55.3*	-2.1	nt	nt	nt
O=C(COC(=O)c1cccc(Br)c1)NC1CCCCCCC1	-23.8	58.3*	-3.6	0.2	nt	0.5
CC(=O)N(C)C[C@@H]1Oc2cc(C#CC3CC3)ccc2S(=O)(=O)N([C@@H](C)CO)C[C@H]1C	nt	9.4[16.7 µM]	nt	nt	nt	nt
Clc1ccc(Nc2ncnc3c2cnn3-c2ccccc2)cc1	-74.8	-43.9	-2.5	2.9	0.4	-0.7
COC(=O)C1=C(C)N(Cc2ccc(Cl)cc2)C(=S)NC1c1ccc(Cl)cc1 (stereo not drawn)	nt	60.6*	-9.9	nt	nt	nt
C[C@@H]1CN([C@@H](C)CO)C(=O)Cc2cc(NC(=O)Nc3ccc(F)cc3)ccc2O[C@H]1CN(C)Cc1ccc(C(F)(F)F)cc1	nt	69.0*[16.7 µM]	nt	nt	nt	nt
SMILES	NR2E3 ag-1	HIV Env fusion	GalR3 antag	FXN GAA850 act	NR2E3 ag-2	V-ATPase pHluor
CCOC(=O)c1c(NC(=O)C2CCCN2S(=O)(=O)c2cccc3nsnc23)sc(C)c1C (stereo not drawn)	-13.9	63.6*	-2.3	1.5	nt	-46.9
C[C@@H]1CN([C@@H](C)CO)C(=O)c2cc(C3=CCCC3)cnc2O[C@@H]1CN(C)Cc1ccc(C(=O)O)cc1	nt	59.8*[16.7 µM]	nt	nt	nt	nt
C[C@H](CO)N1C[C@H](C)[C@H](CN(C)S(=O)(=O)c2ccc(F)cc2)Oc2ncc(/C=C/c3ccccc3)cc2C1=O	nt	49.8*![16.7 µM]	nt	nt	nt	nt
CN1c2ccccc2C(O)=C(C(=S)Nc2ccccc2)S1(=O)=O	16.5	13.8	2.7	0.2	2.1	-3.1
C[C@H]1CN([C@@H](C)CO)S(=O)(=O)c2ccc(-c3ccc(C(=O)N(C)C)cc3)cc2O[C@@H]1CN(C)Cc1ccccc1C(=O)O	nt	-27.7[16.7 µM]	nt	nt	nt	nt
C[C@H](CO)N1C[C@H](C)[C@H](CN(C)S(=O)(=O)c2ccccc2)Oc2ccc(NS(=O)(=O)c3ccc(F)cc3)cc2CC1=O	nt	57.6*[16.7 µM]	nt	nt	nt	nt
CCCc1cc(=O)oc2cc(OCC(=O)N(C)C)c(Cl)cc12	11.0	nt	-4.9	2.3	0.0	26.0*
CCOc1ccc(CCN2C(=S)N([C@@H](Cc3ccc(O)cc3)CN3CCC[C@@H]3CN3C(=S)NC[C@@H]3CC(C)C)C[C@@H]2Cc2ccc(O)cc2)cc1	37.2	67.3*	4.2	nt	nt	nt
COCC(=O)N(C)C[C@@H]1Oc2ncc(C#C[C@@H](C)O)cc2C(=O)N([C@@H](C)CO)C[C@@H]1C	nt	17.9[16.7 µM]	nt	nt	nt	nt
Cc1cc(NC(=O)CSCC(=O)Nc2cc(C(F)(F)F)ccc2N2CCCCC2)no1	11.3	nt	0.6	-0.9	nt	4.6
CCN1C(=O)Cc2cc(S(=O)(=O)N3CCOCC3)ccc21	-16.0	4.8	-4.0	0.6	-3.2	0.4
C[C@H](CO)N1C[C@H](C)[C@H](CN(C)S(=O)(=O)c2ccccc2)Oc2ccc(NS(=O)(=O)c3ccccc3)cc2CC1=O	nt	90.6*[16.7 µM]	nt	nt	nt	nt
COc1ccc(NC(=O)Nc2ccc3c(c2)[C@@H]2C[C@H](CC(=O)NCC4CC4)O[C@@H](CO)[C@@H]2O3)cc1	nt	-12.1[16.7 µM]	nt	nt	nt	nt
C[C@@H]1CN([C@@H](C)CO)C(=O)c2cc(NC(=O)Nc3cccc4ccccc34)ccc2O[C@@H](C)CCCCO[C@@H]1CN(C)C(=O)Nc1ccccc1	nt	17.3[16.7 µM]	nt	nt	nt	nt
Cc1ccc(/C=N/Nc2ccc(C(=O)O)cc2)s1	-72.9	63.7*	8.4	-7.0	-5.4	-2.4
